Assay results gathered from unrelated publications.
Effect on: cell growth or viability

With CC(C)=CCc1ncc(/C=C2\NC(=O)[C@H](C(C)C)NC2=O)[nH]1 the IC50 was > 15 µM (NCI-H446; SRB).
With Cc1ccc(S(=O)(=O)n2cc(/C=N/NC(=O)c3ccc(Br)cc3)c3ccccc32)cc1 the IC50 was > 50 µM (MCF-10A; MTT; 48 h).
CC(=O)c1ccc2cc(S(=O)(=O)Nc3ccc(F)cc3)ccc2c1 gave an IC50 of 93.4 µM (MDCK; neutral red; 48 h).
With Nc1ccn([C@@H]2O[C@H](CO)[C@@H](O)C2(F)F)c(=O)n1 the IC50 was 5.78 µg/mL (4T1; MTT; 24 h).
For CC(=O)c1ccc2cc(S(=O)(=O)Nc3ccccc3Cl)ccc2c1, the IC50 was 12.7 µM (MDCK; neutral red; 48 h).
The IC50 of CN1CCC(NC2CCc3[nH]c4c(C(N)=O)ccc(-c5ccccc5Cl)c4c3C2)CC1 (stereo not drawn) is reported as 0.00802 µM (NCI-H446; 96 h).
Cc1ccc(S(=O)(=O)n2cc(/C=N/NC(=O)c3ccccc3C)c3ccccc32)cc1 gave an IC50 of > 50 µM (MCF-10A; MTT; 48 h).
O=c1cc(OCc2cc(-c3ccccc3)no2)c2ccccc2o1 has an IC50 of > 100 µM (K562; MTS; 72 h).
With Cc1ccc(S(=O)(=O)n2cc(/C=N/NC(=O)Cc3ccc(F)cc3F)c3ccccc32)cc1 the IC50 was > 50 µM (MCF-10A; MTT; 48 h).
For CCOC(=O)c1c(C)nc2ccc(-c3cccc(F)c3)cc2c1O, the IC50 was ≥ 100 µM (MCF-10A; MTT; 48 h).
COc1cccc2c1C(=O)c1c(O)c3c(c(O)c1C2=O)C[C@@](O)(C(=O)CO)C[C@@H]3O[C@H]1C[C@H](N)[C@H](O)[C@H](C)O1 has an IC50 of 70 µM (MDCK; neutral red; 48 h).
COC[C@H](NC(=O)c1ccn(S(C)(=O)=O)c1)C(=O)Nc1nc(-c2cccc(N3C[C@@H](C)O[C@@H](C)C3)n2)cs1 has an IC50 of 0.0265 µM (VCaP; ATP luminescence; 7 days).
For O=C1C(=O)N(CCn2ncc3c(=O)[nH]cnc32)c2ccccc21, the IC50 was 23.1 µg/mL (BALB/3T3 clone A31; SRB; 72 h).
The IC50 of CC(C)[C@@H]1NC(=O)/C(=C/c2cnc[nH]2)NC1=O is reported as > 15 µM (NCI-H446; SRB).
N#Cc1ccc(-c2cc(CNc3cccc4cccnc34)on2)cc1 has an IC50 of 11.1 µM (K562; MTS; 72 h).
Cc1ccc(S(=O)(=O)n2cc(/C=N/NC(=O)c3ccccc3)c3ccccc32)cc1 gave an IC50 of > 50 µM (MCF-10A; MTT; 48 h).
CC(=O)c1ccc2cc(S(=O)(=O)Nc3ccc(Br)cc3)ccc2c1 gave an IC50 of 95.8 µM (MDCK; neutral red; 48 h).
Cc1ccc(S(=O)(=O)n2cc(/C=N/NC(=O)c3ccccc3Br)c3ccccc32)cc1 gave an IC50 of > 50 µM (MCF-10A; MTT; 48 h).
COc1ccc2c(c1)C(=O)C(=O)N2CCn1cnc2c(N)ncnc21 gave an IC50 of 55.3 µg/mL (BALB/3T3 clone A31; SRB; 72 h).
With FC(F)(F)c1cc(OCc2cc(-c3ccc(Cl)cc3Cl)no2)c2ccccc2n1 the IC50 was > 100 µM (K562; MTS; 72 h).
With CNC(=O)c1cc(Oc2ccc(NC(=O)Nc3ccc(Cl)c(C(F)(F)F)c3)cc2)ccn1 the IC50 was 0.42 µg/mL (BALB/3T3 clone A31; SRB; 72 h).
Cc1ccc(S(=O)(=O)n2cc(/C=N/NC(=O)c3ccco3)c3ccccc32)cc1 has an IC50 of > 50 µM (MCF-10A; MTT; 48 h).
For COc1ccc(NS(=O)(=O)c2ccc3cc(C(C)=O)ccc3c2)cc1, the IC50 was 18.2 µM (MDCK; neutral red; 48 h).
With Nc1ncnc2c1ncn2CCN1C(=O)C(=O)c2cc(F)ccc21 the IC50 was 47.2 µg/mL (BALB/3T3 clone A31; SRB; 72 h).
The IC50 of Cc1ccc(S(=O)(=O)n2cc(/C=N/NC(=O)Cc3ccccc3C(F)(F)F)c3ccccc32)cc1 is reported as > 50 µM (MCF-10A; MTT; 48 h).
Cc1ncsc1-c1ccc([C@H](C)NC(=O)[C@@H]2C[C@@H](O)CN2C(=O)[C@@H](NC(=O)CN2CCN(c3cc(-c4ccccc4O)nnc3N)CC2)C(C)(C)C)cc1 has an IC50 of 0.0092 µM (VCaP; ATP luminescence; 7 days).
CC(C)[C@@H](C)NC(=O)c1cc(-c2cc3ccccc3n2C)cc(C(=O)NCCc2ccccn2)n1 has an IC50 of 25.3 µM (JHH7; CCK-8).
For Clc1ccc(-c2cc(CNc3cccc4cccnc34)on2)c(Cl)c1, the IC50 was 33 µM (K562; MTS; 72 h).
For Nc1ncnc2c1ncn2CCN1C(=O)C(=O)c2cc(Cl)ccc21, the IC50 was 24.4 µg/mL (BALB/3T3 clone A31; SRB; 72 h).
With CC(C)(C)[C@H](NC(=O)/C=C/c1ccc(OP(=O)(O)O)cc1)C(=O)N1CCC[C@H]1C(=O)N(c1ccccc1)c1ccc(I)cc1 the IC50 was 3.07 µM (JHH7; CCK-8).
